Results as given in ChEMBL document CHEMBL1124663, “Design, synthesis, antineoplastic activity, and chemical properties of bis(carbamate) derivatives of 4,5-bis(hydroxymethyl)imidazole” (J Med Chem, 1989).

Experiments:
Mus musculus [1] = test: Body Weight Difference (BWD) of test animals with P388 administered with 200 mg/kg compound is determined; assay type: functional
In short: (§1)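 P388 leukaemia: about 10^6 cells in ascitic fluid inoculated ip on day 0 (CD2F1 mice). Compound given ip in normal saline as a freshly prepared solution or suspension, once daily on days 1–5. Treated-minus-control body weight difference in g, taken as day 5 minus day 1 weight. Groups of six.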

Mus musculus [2] = test: Body Weight Difference (BWD) of test animals with P388 administered with 25 mg/kg compound is determined; assay type: functional; in short: as §1
Mus musculus [3] = test: Body Weight Difference (BWD) of test animals with P388 administered with 400 mg/kg compound is determined; assay type: functional; in short: as §1
Mus musculus [4] = test: Body Weight Difference (BWD) of test animals with P388 administered with 50 mg/kg compound is determined; assay type: functional; in short: as §1
Mus musculus [5] = test: Body Weight Difference (BWD) of test animals administered with 100 mg/kg compound is determined; assay type: functional
Mus musculus [6] = test: Toxicity day evaluation was carried out on day 5 for animal dosed with 100 mg/kg compound. Number of animals in initial test groups were 6; assay type: organism-based; set-up: dose 100 mg/kg; conditions: in vivo
Mus musculus [7] = test: Toxicity day evaluation was carried out on day 5 for animal dosed with 200 mg/kg compound. Number of animals in initial test groups were 6; assay type: organism-based; set-up: dose 200 mg/kg; conditions: in vivo
Mus musculus [8] = test: Toxicity day evaluation was carried out on day 5 for animal dosed with 25 mg/kg compound. Number of animals in initial test groups were 6; assay type: organism-based; set-up: dose 25 mg/kg; conditions: in vivo
Mus musculus [9] = test: Toxicity day evaluation was carried out on day 5 for animal dosed with 400 mg/kg compound. Number of animals in initial test groups were 6; assay type: organism-based; set-up: dose 400 mg/kg; conditions: in vivo
Mus musculus [10] = test: Toxicity day evaluation was carried out on day 5 for animal dosed with 50 mg/kg compound. Number of animals in initial test groups were 6; assay type: organism-based; set-up: dose 50 mg/kg; conditions: in vivo
Mus musculus [11] = test: Ability of 50 mg/kg of compound to kill P388 tumor cells in mice is expressed as the log of the tumor cell population at the onset of treatment minus the log of the tumor cell population at the end of treatment.; assay type: functional
In short: (§2)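 P388 leukemia, 10^6 cells implanted ip on day 0. Drug given ip daily on days 1-5 as a saline suspension freshly prepared before injection. Log cell kill is computed from survival, with % T/C taken as median survival time of treated versus control mice.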

Mus musculus [12] = test: Ability of 25 mg/kg of compound to kill P388 tumor cells in mice is expressed as the log of the tumor cell population at the onset of treatment minus the log of the tumor cell population at the end of treatment.; assay type: functional; in short: as §2
Mus musculus [13] = test: The percent of the median survival time of test mice compared to control mice is determined for mice administered with 25 mg/kg compound.; assay type: functional
Mus musculus [14] = test: Body Weight Difference (BWD) of test animals administered with 100 mg/kg compound is determined on day 5 for P388 tumor cells; assay type: functional; in short: as §1
Mus musculus [15] = test: Body Weight Difference (BWD) of test animals administered with 200 mg/kg compound is determined on day 5 for P388 tumor cells; assay type: functional; in short: as §1
Mus musculus [16] = test: Body Weight Difference (BWD) of test animals administered with 25 mg/kg compound is determined on day 5 for P388 tumor cells; assay type: functional; in short: as §1
Mus musculus [17] = test: Ability of 100 mg/kg of compound to kill tumor cells in mice is expressed as the log of the tumor cell population at the onset of treatment minus the log of the tumor cell population at the end of treatment.; assay type: functional
Mus musculus [18] = test: Body Weight Difference (BWD) of test animals administered with 400 mg/kg compound is determined on day 5 for P388 tumor cells; assay type: functional; in short: as §1
Mus musculus [19] = test: Body Weight Difference (BWD) of test animals administered with 50 mg/kg compound is determined on day 5 for P388 tumor cells; assay type: functional; in short: as §1
Mus musculus [20] = test: Ability of 200 mg/kg of compound to kill tumor cells in mice is expressed as the log of the tumor cell population at the onset of treatment minus the log of the tumor cell population at the end of treatment.; assay type: functional
Mus musculus [21] = test: Toxicity day evaluation was carried out on day 5 for animal dosed with 100 mg/kg compound; 6/6; assay type: organism-based; set-up: dose 100 mg/kg; conditions: in vivo
Mus musculus [22] = test: Toxicity day evaluation was carried out on day 5 for animal dosed with 200 mg/kg compound; 6/6; assay type: organism-based; set-up: dose 200 mg/kg; conditions: in vivo
Mus musculus [23] = test: Toxicity day evaluation was carried out on day 5 for animal dosed with 400 mg/kg compound; 3/6; assay type: organism-based; set-up: dose 400 mg/kg; conditions: in vivo
Mus musculus [24] = test: Toxicity day evaluation was carried out on day 5 for animal dosed with 50 mg/kg compound; 6/6; assay type: organism-based; set-up: dose 50 mg/kg; conditions: in vivo
Mus musculus [25] = test: The percent of the median survival time of test mice compared to control mice is determined for mice administered with 12.5 mg/kg compound.; assay type: functional
Mus musculus [26] = test: Ability of 50 mg/kg of compound to kill tumor cells in mice is expressed as the log of the tumor cell population at the onset of treatment minus the log of the tumor cell population at the end of treatment.; assay type: functional
Mus musculus [27] = test: Toxicity day evaluation was carried out on day 5 for animal dosed with 25 mg/kg compound; 6/6; assay type: organism-based; set-up: dose 25 mg/kg; conditions: in vivo
Mus musculus [28] = test: Toxicity day evaluation was carried out on day 5 for animal dosed with 12.5 mg/kg compound; 6/6; assay type: organism-based; set-up: dose 12.5 mg/kg; conditions: in vivo
Mus musculus [29] = test: Body Weight Difference (BWD) of test animals administered with 12.5 mg/kg compound is determined on day 5 for P388 tumor cells; assay type: functional; in short: as §1
Mus musculus [30] = test: The percent of the median survival time of test mice compared to control mice is determined for mice administered with 50 mg/kg compound.; assay type: functional
Mus musculus [31] = test: Body Weight Difference (BWD) of test animals with P388 administered with 100 mg/kg compound is determined; assay type: functional; in short: as §1
Mus musculus [32] = test: Body Weight Difference (BWD) of test animals with P388 administered with 12.5 mg/kg compound is determined; assay type: functional; in short: as §1
Mus musculus [33] = test: Toxicity day evaluation was carried out on day 5 for animal dosed with 100 mg/kg compound. Number of animals in initial test groups were 5; assay type: organism-based; set-up: dose 100 mg/kg; conditions: in vivo
Mus musculus [34] = test: Toxicity day evaluation was carried out on day 5 for animal dosed with 12.5 mg/kg compound. Number of animals in initial test groups were 5; assay type: organism-based; set-up: dose 12.5 mg/kg; conditions: in vivo
Mus musculus [35] = test: Toxicity day evaluation was carried out on day 5 for animal dosed with 200 mg/kg compound. Number of animals in initial test groups were 5; assay type: organism-based; set-up: dose 200 mg/kg; conditions: in vivo
Mus musculus [36] = test: Toxicity day evaluation was carried out on day 5 for animal dosed with 25 mg/kg compound. Number of animals in initial test groups were 5; assay type: organism-based; set-up: dose 25 mg/kg; conditions: in vivo
Mus musculus [37] = test: Toxicity day evaluation was carried out on day 5 for animal dosed with 50 mg/kg compound. Number of animals in initial test groups were 5; assay type: organism-based; set-up: dose 50 mg/kg; conditions: in vivo
Mus musculus [38] = test: Ability of 100 mg/kg of compound to kill tumor cells in mice is expressed as the log of the tumor cell population at the onset of treatment minus the log of the tumor cell population at the end of treatment; assay type: functional
Mus musculus [39] = test: Toxicity day evaluation was carried out on day 5 for animal dosed with 100 mg/kg compound; 5/5; assay type: organism-based; set-up: dose 100 mg/kg; conditions: in vivo
Mus musculus [40] = test: Toxicity day evaluation was carried out on day 5 for animal dosed with 200 mg/kg compound; 5/5; assay type: organism-based; set-up: dose 200 mg/kg; conditions: in vivo
Mus musculus [41] = test: Toxicity day evaluation was carried out on day 5 for animal dosed with 400 mg/kg compound; 4/5; assay type: organism-based; set-up: dose 400 mg/kg; conditions: in vivo
Mus musculus [42] = test: Toxicity day evaluation was carried out on day 5 for animal dosed with 50 mg/kg compound; 5/5; assay type: organism-based; set-up: dose 50 mg/kg; conditions: in vivo
Mus musculus [43] = test: Ability of 50 mg/kg of compound to kill tumor cells in mice is expressed as the log of the tumor cell population at the onset of treatment minus the log of the tumor cell population at the end of treatment; assay type: functional
Mus musculus [44] = test: Toxicity day evaluation was carried out on day 5 for animal dosed with 12.5 mg/kg compound; 5/5; assay type: organism-based; set-up: dose 12.5 mg/kg; conditions: in vivo
Mus musculus [45] = test: Toxicity day evaluation was carried out on day 5 for animal dosed with 25 mg/kg compound; 5/5; assay type: organism-based; set-up: dose 25 mg/kg; conditions: in vivo
Mus musculus [46] = test: The percent of the median survival time of test mice compared to control mice is determined for mice administered with 12.5 mg/kg compound; assay type: functional
Mus musculus [47] = test: The percent of the median survival time of test mice compared to control mice is determined for mice administered with 200 mg/kg compound; assay type: functional
Mus musculus [48] = test: The percent of the median survival time of test mice compared to control mice is determined for mice administered with 25 mg/kg compound; assay type: functional

COc1nc(COC(=O)NC(C)C)c(COC(=O)NC(C)C)n1C
BWD (Mus musculus [1]): -2.6 g
BWD (Mus musculus [2]): -0.1 g
BWD (Mus musculus [3]): -4.2 g
BWD (Mus musculus [4]): -1 g
BWD (Mus musculus [5]): -2.1 g
Survivors / animals tested (Mus musculus [6]): 6
Survivors / animals tested (Mus musculus [7]): 6
Survivors / animals tested (Mus musculus [8]): 6
Survivors / animals tested (Mus musculus [9]): 6
Survivors / animals tested (Mus musculus [10]): 6
KE (Mus musculus [11]): 0.54
KE (Mus musculus [12]): -0.6
T/C (Mus musculus [13]): 130%

CSc1nc(COC(=O)NC(C)C)c(COC(=O)NC(C)C)n1Cc1ccccc1
BWD (Mus musculus [14]): -0.3 g
BWD (Mus musculus [15]): -2.2 g
BWD (Mus musculus [16]): -1.5 g
KE (Mus musculus [17]): -0.39
BWD (Mus musculus [18]): -3.2 g
BWD (Mus musculus [19]): -0.5 g
KE (Mus musculus [20]): -0.32
Survivors / animals tested (Mus musculus [21]): 6
Survivors / animals tested (Mus musculus [22]): 6
Survivors / animals tested (Mus musculus [23]): 3
Survivors / animals tested (Mus musculus [24]): 6
T/C (Mus musculus [25]): 98%
KE (Mus musculus [26]): -0.42
Survivors / animals tested (Mus musculus [27]): 6
Survivors / animals tested (Mus musculus [28]): 6
BWD (Mus musculus [29]): -0.2 g
T/C (Mus musculus [30]): 110%

CNC(=O)OCc1nc(-c2ccccc2)n(C)c1COC(=O)NC
BWD (Mus musculus [1]): -2.2 g
BWD (Mus musculus [2]): 0 g
BWD (Mus musculus [4]): -0.8 g
BWD (Mus musculus [31]): -1 g
BWD (Mus musculus [32]): -0.2 g
Survivors / animals tested (Mus musculus [33]): 5
Survivors / animals tested (Mus musculus [34]): 5
Survivors / animals tested (Mus musculus [35]): 5
Survivors / animals tested (Mus musculus [36]): 5
Survivors / animals tested (Mus musculus [37]): 5
T/C (Mus musculus [25]): 98%

CNC(=O)OCc1nc(SC)n(-c2ccccc2)c1COC(=O)NC
BWD (Mus musculus [14]): -1.6 g
BWD (Mus musculus [15]): -3 g
BWD (Mus musculus [18]): -5.2 g
BWD (Mus musculus [19]): -1.4 g
KE (Mus musculus [38]): 0.17
Survivors / animals tested (Mus musculus [39]): 5
Survivors / animals tested (Mus musculus [40]): 5
Survivors / animals tested (Mus musculus [41]): 4
Survivors / animals tested (Mus musculus [42]): 5
KE (Mus musculus [43]): 0.6

CNC(=O)OCc1ncn(-c2ccccc2)c1COC(=O)NC
BWD (Mus musculus [1]): -1.2 g
BWD (Mus musculus [2]): 0.2 g
BWD (Mus musculus [4]): -0.8 g
BWD (Mus musculus [31]): -0.4 g
BWD (Mus musculus [32]): -0.4 g
Survivors / animals tested (Mus musculus [39]): 5
Survivors / animals tested (Mus musculus [44]): 5
Survivors / animals tested (Mus musculus [40]): 5
Survivors / animals tested (Mus musculus [45]): 5
Survivors / animals tested (Mus musculus [42]): 5
T/C (Mus musculus [46]): 99%
T/C (Mus musculus [47]): 99%
T/C (Mus musculus [48]): 95%
